One data set has as its target Adenosine receptor A2a (Rattus norvegicus, UniProt P30543). The data set is described as follows: Displacement of [3H]-CGS- 21680 binding to Adenosine A2A receptor in rat striatal membranes. The data set is classed as cell membranes, Membrane. The essentials: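 Adenosine deaminase (3 units/mL) present during preparation, 30 min preincubation at 30 °C and incubation. At least five competitor concentrations over 3 orders of magnitude.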
Background: In a radioligand displacement assay an active substance lowers the binding of a labelled ligand.

Data set [1] addresses Adenosine receptor A2a (Rattus norvegicus) (UniProt P30543). The data set is described as follows: Displacement of [3H]-CGS- 21680 from Adenosine A2A receptor in rat striatal membranes. Particulars: Membrane, concentration not given here; call rule not given here. In kind it is cell membranes. The procedure, abridged: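 Rat striatal membranes with [3H]CGS 21680. Adenosine deaminase (3 units/mL) present during preparation, 30 min preincubation at 30 °C and incubation. At least five competitor concentrations over 3 orders of magnitude.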

For data set [2], the target named is T1, Adenosine receptor A3 (Homo sapiens, UniProt P0DMS8).
T1 sequence (P0DMS8 whole entry): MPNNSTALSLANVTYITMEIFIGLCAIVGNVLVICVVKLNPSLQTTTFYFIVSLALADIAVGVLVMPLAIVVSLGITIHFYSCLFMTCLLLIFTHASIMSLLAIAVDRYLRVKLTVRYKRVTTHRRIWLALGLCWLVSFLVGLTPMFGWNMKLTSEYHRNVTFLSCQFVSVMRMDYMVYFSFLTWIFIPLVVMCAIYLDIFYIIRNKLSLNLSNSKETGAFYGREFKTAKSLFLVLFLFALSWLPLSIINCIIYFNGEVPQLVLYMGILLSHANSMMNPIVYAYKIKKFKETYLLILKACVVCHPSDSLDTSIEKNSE
As to the kind of experiment: Displacement of [125]AB-MECA binding to human Adenosine A3 receptor expressed in HEK cells. The data set is classed as cell-based, HEK293.

Data set [3] deals with T2, Adenosine receptor A3 (Rattus norvegicus, UniProt P28647).
T2 sequence (P28647 whole entry): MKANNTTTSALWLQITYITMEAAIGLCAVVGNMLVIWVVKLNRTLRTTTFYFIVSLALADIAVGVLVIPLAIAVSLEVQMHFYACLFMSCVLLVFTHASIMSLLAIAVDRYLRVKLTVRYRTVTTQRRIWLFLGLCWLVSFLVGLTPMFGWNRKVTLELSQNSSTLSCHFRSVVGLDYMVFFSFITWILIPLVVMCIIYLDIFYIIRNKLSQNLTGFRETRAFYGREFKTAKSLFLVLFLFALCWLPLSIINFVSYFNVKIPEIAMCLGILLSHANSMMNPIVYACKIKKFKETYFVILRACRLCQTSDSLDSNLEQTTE
As to the kind of experiment: Binding affinity against rat Adenosine A3 receptor from CHO cells. The data set is classed as cell-based. The essentials:
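CHO cell membranes stably expressing cloned rat A3 receptor. Nonspecific binding defined with 100 μM R-PIA. Filtration assay. IC50 converted to Ki by Cheng–Prusoff.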

The target in another data set is T3, Adenosine receptor A1 (Rattus norvegicus, UniProt P25099).
T3 sequence (P25099 whole entry): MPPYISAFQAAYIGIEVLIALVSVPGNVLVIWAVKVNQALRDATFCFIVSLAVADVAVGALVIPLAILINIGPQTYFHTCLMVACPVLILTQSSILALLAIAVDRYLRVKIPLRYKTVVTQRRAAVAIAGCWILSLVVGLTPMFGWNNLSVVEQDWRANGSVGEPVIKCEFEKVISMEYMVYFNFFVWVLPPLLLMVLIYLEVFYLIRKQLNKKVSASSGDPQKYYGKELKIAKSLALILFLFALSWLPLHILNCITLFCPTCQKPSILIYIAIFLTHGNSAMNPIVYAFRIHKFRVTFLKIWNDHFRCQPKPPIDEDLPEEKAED
As to the kind of experiment: (§1) Displacement of [3H](R)-PIA binding to Adenosine A1 receptor in rat brain membranes. In kind it is cell membranes.

In data set [4] the target is T4, Voltage-gated L-type calcium channel (Rattus norvegicus, UniProt P22002+Q02485+P27732). As to the kind of experiment: Inhibition of [3H]-isradipine binding to L-type [Ca2+] channel of rat brain membranes. In kind it is cell membranes, Membrane. The essentials:
(§2)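 Rat brain membranes (~100 μg protein) incubated 1 h at 25 °C with 0.1 nM [3H]isradipine and varying competitor in 50 mM Tris, pH 7.4. Nonspecific binding with 10 μM nitrendipine.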

Data set [5] addresses T4, Voltage-gated L-type calcium channel. The data set is described as follows: Inhibition of [3H]isradipine binding to L-type [Ca2+] channel of rat brain membranes. The data set is classed as cell membranes, Membrane. The essentials:
as §2

For data set [6], the target named is T5, Adenosine receptor A1 (Rattus norvegicus) (UniProt P25099).
T5 sequence (whole entry): T3 sequence (P25099 whole entry)
The data set is described as §1. In kind it is cell membranes. Particulars: concentration not given here. The procedure, abridged:
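Rat cerebral cortex membranes with [3H]-(R)-PIA. Adenosine deaminase (3 units/mL) present during membrane preparation, during a 30 min preincubation at 30 °C and during incubation. Competitor at ≥5 concentrations spanning 3 log units, DMSO ≤2%.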

The target in data set [7] is T6, Equilibrative nucleoside transporter 1 (Rattus norvegicus, UniProt O54698).
T6 sequence (O54698 whole entry): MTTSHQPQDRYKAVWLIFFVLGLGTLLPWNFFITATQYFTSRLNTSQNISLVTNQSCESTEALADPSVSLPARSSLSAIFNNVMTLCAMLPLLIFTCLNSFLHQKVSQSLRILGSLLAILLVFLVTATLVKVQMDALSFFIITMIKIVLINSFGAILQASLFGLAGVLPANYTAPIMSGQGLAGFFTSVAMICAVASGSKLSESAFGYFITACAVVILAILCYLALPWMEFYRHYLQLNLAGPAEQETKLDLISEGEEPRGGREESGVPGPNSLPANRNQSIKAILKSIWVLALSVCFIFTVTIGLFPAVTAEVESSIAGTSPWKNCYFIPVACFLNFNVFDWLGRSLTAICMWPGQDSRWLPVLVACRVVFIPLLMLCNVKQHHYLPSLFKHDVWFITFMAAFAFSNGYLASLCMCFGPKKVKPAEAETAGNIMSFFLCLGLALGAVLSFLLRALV
The data set is described as follows: Ability to displace radioligand from Na+ independent Adenosine transporter in rat. The procedure, abridged:
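Rat forebrain membranes incubated 30 min at 23 °C with 0.7 nM [3H]NBI and varying competitor concentrations in 50 mM Tris, pH 7.4. Ki or percent of specific binding displaced.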

Data set [8] deals with T7, Adenosine receptor A3 (Rattus norvegicus) (UniProt P28647).
T7 sequence (whole entry): T2 sequence (P28647 whole entry)
The data set is described as follows: Inhibition of adenylyl cyclase by A3 agonist IB-MECA(10e-6M) in CHO cell membranes expressing rat Adenosine A3 receptor. The data set is classed as functional, cell-based. The essentials:
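Membranes from CHO cells stably expressing rat A3 receptor. Stimulated with 1 μM forskolin and [α-32P]ATP. Test compounds at 10 μM against the stated IB-MECA concentration. Stop buffer contained [3H]cyclic AMP. Reported as percent inhibition; significance by t-test.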

SMILES strings stand for the structures. Bounds are passed on as bounds.

Sequence of Adenosine receptor A2a (P30543 whole entry): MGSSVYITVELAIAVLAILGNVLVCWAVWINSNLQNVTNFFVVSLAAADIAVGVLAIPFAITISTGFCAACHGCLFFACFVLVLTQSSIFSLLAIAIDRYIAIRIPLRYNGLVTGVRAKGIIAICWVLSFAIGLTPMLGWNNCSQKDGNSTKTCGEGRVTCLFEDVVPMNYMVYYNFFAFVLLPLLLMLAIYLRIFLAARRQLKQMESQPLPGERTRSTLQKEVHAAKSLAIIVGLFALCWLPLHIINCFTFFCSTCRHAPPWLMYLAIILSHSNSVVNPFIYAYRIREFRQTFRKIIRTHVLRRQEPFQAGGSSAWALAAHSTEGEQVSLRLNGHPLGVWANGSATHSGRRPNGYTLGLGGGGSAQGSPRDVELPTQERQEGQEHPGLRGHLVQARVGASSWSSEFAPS
Sequence of Adenosine receptor A2a (Rattus norvegicus) (P30543 whole entry): as above

Consider `CCO/C(O)=C1\C(C)=NC(C)=C(C(=O)OC)C1c1ccc(O)c(OC)c1` (centres undefined), for which, on Adenosine receptor A2a (read-out: Ki), the Ki – broadly, the equilibrium dissociation constant of an inhibitor or competing ligand from its target – came out at 56.8 µM. `COCCO/C(O)=C1\C(C)=NC(C)=C(C(=O)OC)C1C` (centres undefined): the inhibition – broadly, the drop in the measured response relative to a control, in per cent – in data set [1] stood at 37%. Take `CCO/C(O)=C1/C(C)=NC(C)=C(C(=O)OCCSc2ccccc2)C1C` (centres undefined): the Ki at Adenosine receptor A2a (read-out: Ki) stood at 7.1 µM. Regarding `CCO/C(O)=C1\C(C)=NC(C)=C(C(=O)OC)C1CC` (centres undefined), the inhibition constant (Ki) at Adenosine receptor A2a (read-out: Ki) is 9.56 µM. Consider `CCCC1C(C(=O)OCC)=C(C)N=C(C)/C1=C(\O)OC` (centres undefined), for which, on Adenosine receptor A2a (read-out: Ki), the Ki came to 11.5 µM. Regarding `CCO/C(O)=C1\C(C)=NC(C)=C(C(=O)OC)C1CC(C)CCC=C(C)C` (centres undefined), the inhibition constant (Ki) at Adenosine receptor A2a (read-out: Ki) stood at 23.1 µM. The same measure, in the same setting: with `CCO/C(O)=C1\C(C)=NC(C)=C(C(=O)OC)C1CCc1ccccc1` (centres undefined) the figure was 6.71 µM; with `CO/C(O)=C1/C(C)=NC(C)=C(C(=O)OCc2ccccc2)C1C` (centres undefined), 9.72 µM. In the case of `CCOC(=O)C1=C(C)NC(C)=C(C(=O)OC)C1/C=C/c1ccccc1` (centres undefined), the Ki on Adenosine receptor A3 [2] stood at 0.67 µM; at Adenosine receptor A3 [3] it was 12.1 µM; on Adenosine receptor A1, 16.1 µM; in data set [4], 0.694 µM; at Adenosine receptor A2a (read-out: Ki), 49.3 µM. As to `CCOC(=O)C1=C(c2ccccc2)N=C(C)/C(=C(/O)OCC)C1/C=C/c1ccccc1` (centres undefined), the Inhibition (in general, the percentage by which the read-out fell short of the control) in data set [5] is under 10%. At Adenosine receptor A2a (read-out: Ki), the inhibitory constant (Ki) was 4.77 µM. Take `CCCCC1=C(C(=O)OCC)C(C)/C(=C(/O)OCC)C(C)=N1` (centres undefined): the Ki at Adenosine receptor A2a (read-out: Ki) is 38 µM. On the same count and under the same terms, to `CCO/C(O)=C1\C(C)=NC(C)=C(C(=O)OC)C1C` (stereo in doubt; 29) belongs 8.96 µM. Consider `CCOC(=O)C1=C(c2ccccc2)N=C(C)/C(=C(\O)OCC)C1C` (stereo in doubt; 27), for which the Inhibition in [5] was found to be 17%. On Adenosine receptor A2a (read-out: Ki), the inhibition constant (Ki) is 35.9 µM.

As for `CCOC(=O)C1=C(C)NC(C)=C(C(=O)OC)C1C#Cc1ccccc1` (centres undefined), the Inhibition in [5] is reported as 23%. On to `CCOC(=O)C1=C(C)NC(C)=C(C(=O)OC)C1c1cccc([N+](=O)[O-])c1` (centres undefined) [NITRENDIPINE], for which the Ki at Adenosine receptor A3 [2] is 8.3 µM; on Adenosine receptor A1, 8.96 µM; at Adenosine receptor A2a (read-out: Ki) it was 23 µM.

In the case of `COc1ccc(C2C=CNC=C2)cc1`, the Ki on Adenosine receptor A2a (read-out: Ki) was found to be 71 µM. In data set [6], `CCO/C(O)=C1\C(C)=NC(C)=C(C(=O)OC)C1c1ccc([N+](=O)[O-])cc1` (centres undefined) had an inhibition of 37%. The Ki at Adenosine receptor A2a (read-out: Ki) is 35.6 µM. Take `CCOC(=O)C1=C(C)NC(C)=C(C(=O)OC)C1c1ccccc1` (centres undefined): on Adenosine receptor A2a (read-out: Ki), the Ki worked out at 2.74 µM.

In the case of `CCO/C(O)=C1\C(C)=NC(C)=C(C(=O)OC)C1c1ccc2c(c1)OCO2` (centres undefined), the Ki at Adenosine receptor A3 [2] was 4.58 µM; on Adenosine receptor A1, 3.66 µM; on Adenosine receptor A2a (read-out: Ki) it was 5.27 µM. With `COC(=O)C1=C(C)NC(C)=C(C(=O)OCCN(C)Cc2ccccc2)C1c1cccc([N+](=O)[O-])c1` (centres undefined) [NICARDIPINE], the Ki turned out to be 5.36 µM in data set [7] and 11 µM at Adenosine receptor A3 [3]. In data set [8], this compound registered an inhibition of 27.2%.

Turning to `CCOC(=O)C1=C(c2ccccc2)N=C(C)/C(=C(\O)OCC)C1C` (stereo in doubt; 30), the Inhibition in data set [5] is recorded as under 10%. Also, at Adenosine receptor A2a (read-out: Ki), the Ki is 28.4 µM. For the compound `CCO/C(O)=C1\C(C)=NC(C)=C(C(=O)OC)C1c1ccc(OC)cc1` (centres undefined), on Adenosine receptor A2a (read-out: Ki), the Ki is 12.7 µM. Same read-out and setting: to `CCO/C(O)=C1\C(C)=NC(C)=C(C(=O)OC)C1C` (stereo in doubt; 1) belongs 46.1 µM. `COC(=O)C1=C(C)NC(C)=C(C(=O)OCCCN2CCC(c3ccccc3)(c3ccccc3)CC2)[C@@H]1c1cccc([N+](=O)[O-])c1` [DEXNIGULDIPINE]: the Ki result at Adenosine receptor A2a is listed as “Not Active”.

For the compound `CCO/C(O)=C1\C(C)=NC(C)=C(C(=O)OC)C1c1ccccc1C(F)(F)F` (centres undefined), on Adenosine receptor A2a (read-out: Ki), the inhibition constant Ki amounted to 20.7 µM.

Source of the values: ChEMBL document CHEMBL1129250, “Interaction of 1,4-dihydropyridine and pyridine derivatives with adenosine receptors: selectivity for A3 receptors” (J Med Chem, 1996).
